Laboratory results reported in ChEMBL document CHEMBL2177081, “Orally active metabotropic glutamate subtype 2 receptor positive allosteric modulators: structure-activity relationships and assessment in a rat model of nicotine dependence” (J Med Chem, 2012).

Tests used:
Rattus norvegicus [1] = experiment: Tmax in rat at 10 mg/kg, po; type: ADME, organism-based; parameters: dose 10 mg/kg, route oral; conditions: in vivo
Rattus norvegicus [2] = experiment: Volume of distribution in rat at 10 mg/kg, po; type: ADME, organism-based; parameters: dose 10 mg/kg, route oral; conditions: in vivo
Summary of the method: (§1)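 Rats dosed orally at 10 mg/kg as sodium salts in sterile water, n = 3 (n = 5 for one compound). Plasma sampled for PK parameters; brain and plasma harvested at or near Tmax for levels and brain:plasma ratio.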

Rattus norvegicus [3] = experiment: AUC (0 to t) in rat at 10 mg/kg, ip; type: ADME, organism-based, Plasma; parameters: dose 10 mg/kg, route intraperitoneal; conditions: in vivo
Rattus norvegicus [4] = experiment: (§2) Cmax in rat at 10 mg/kg, ip; type: ADME, organism-based; parameters: dose 10 mg/kg, route intraperitoneal; conditions: in vivo
Summary of the method: (§3)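 Intraperitoneal dosing in rats at 10 mg/kg, sodium salt form, sterile water vehicle. Cmax is the maximum compound concentration detected in plasma, and terminal half-life was derived from the plasma profile.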

Rattus norvegicus [5] = experiment: AUC (0 to t) in rat at 10 mg/kg, po; type: ADME, organism-based, Plasma; parameters: dose 10 mg/kg, route oral; conditions: in vivo
Summary of the method: (§4)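 Sodium salt given orally at 10 mg/kg in sterile water to rats, n = 3 (n = 5 for one compound). Plasma was sampled over time for Cmax, Tmax, AUC(0–t), t1/2 and oral bioavailability. Brain and plasma were harvested at or near Tmax to measure levels and the brain:plasma ratio.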

Rattus norvegicus [6] = experiment: Cmax in rat at 10 mg/kg, po; type: ADME, organism-based; parameters: dose 10 mg/kg, route oral; conditions: in vivo
Summary of the method: (§5)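 Sodium salts were given to rats by oral dose at 10 mg/kg in sterile water, with n = 3 or 5 animals per compound. Plasma concentration was measured over time to give Cmax, Tmax, terminal half-life and oral bioavailability (F). Brain and plasma were taken at or near Tmax.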

Rattus norvegicus [7] = experiment: Volume of distribution in rat at 10 mg/kg, ip; type: ADME, organism-based; parameters: dose 10 mg/kg, route intraperitoneal; conditions: in vivo
Summary of the method: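 Intraperitoneal dose of 10 mg/kg in rats, given as sodium salt in sterile water; plasma PK parameters including volume of distribution.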

Rattus norvegicus [8] = experiment: Ratio of drug level in brain to plasma in rat at 10 mg/kg, po
Brain = experiment: Drug level in rat brain at 10 mg/kg, po; type: ADME, organism-based; parameters: dose 10 mg/kg, route oral; conditions: in vivo, read-out: Drug uptake; summary of the method: as §4
Plasma = experiment: Plasma concentration in rat at 10 mg/kg, po; type: ADME, organism-based; parameters: dose 10 mg/kg, route oral; conditions: in vivo; summary of the method: as §1
[9] = as §2; type: ADME, organism-based; parameters: dose 10 mg/kg, route intraperitoneal; conditions: in vivo; summary of the method: as §3
Rattus norvegicus [10] = experiment: Cmax in rat at 2 mg/kg, iv; type: ADME, organism-based; parameters: dose 2 mg/kg, route intravenous; conditions: in vivo
Summary of the method: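 Rats received sodium salts intravenously at 2 mg/kg in sterile water. Cmax is the maximum compound concentration detected in plasma, and terminal half-life was derived from the plasma concentration–time profile.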

Rattus norvegicus [11] = experiment: Oral bioavailability in rat at 10 mg/kg; type: ADME, organism-based; conditions: in vivo; summary of the method: as §5
Rattus norvegicus [12] = experiment: AUC (0 to t) in rat at 2 mg/kg, iv; type: ADME, organism-based, Plasma; parameters: dose 2 mg/kg, route intravenous; conditions: in vivo
Rattus norvegicus [13] = experiment: Volume of distribution in rat at 2 mg/kg, iv; type: ADME, organism-based; parameters: dose 2 mg/kg, route intravenous; conditions: in vivo
Summary of the method: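 Intravenous dose of 2 mg/kg in rats, given as sodium salt in sterile water; plasma PK parameters including volume of distribution.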

Structure (SMILES) | Tmax (Rattus norvegicus [1]) | Vd (Rattus norvegicus [2]) | AUCt (Rattus norvegicus [3]) | Cmax (Rattus norvegicus [4]) | AUCt (Rattus norvegicus [5]) | Cmax (Rattus norvegicus [6]) | Vd (Rattus norvegicus [7]) | BPR (Rattus norvegicus [8]) | concentration (Brain) | concentration (Plasma) | Cmax [9] | Cmax (Rattus norvegicus [10]) | F (Rattus norvegicus [11]) | AUCt (Rattus norvegicus [12]) | Vd (Rattus norvegicus [13])
O=C([O-])c1cc(-c2cccc(-c3ccc4c(c3)CN(C3CCCC3)C4=O)c2)ccc1Cl.[Na+] | 30 min | 96.2 mL | 3.23 µM·h | 2000 nM | 2.67 µM·h | 400 nM | 21.2 mL | – | – | – | – | – | – | – | –
O=C([O-])c1cc(-c2cccc(COc3ccc4c(=O)n(C5CC5)sc4c3)c2)ccc1Cl.[Na+] | 60 min | 4.1 mL | 25.8 µM·h | – | 61.5 µM·h | 8500 nM | 2.4 mL | 0.04 | 30 nM | 800 nM | 9600 nM | – | – | – | –
O=C([O-])c1cc(-c2cccc(COc3ccc4c(c3)CN(C3CCCC3)C4=O)c2)ccc1Cl.[Na+] | – | 3 mL | – | – | 42.5 µM·h | 3000 nM | – | 0.039 | – | – | – | 28200 nM | 71.4% | 11.8 µM·h | 0.6 mL
COc1ccc(C(=O)[O-])cc1-c1cccc(COc2ccc3c(c2)CN(C2CCCC2)C3=O)c1.[Na+] | 30 min | 10875.2 mL | – | – | 12 µM·h | 4000 nM | – | 0.13 | 180 nM | 1460 nM | – | 5600 nM | 84.8% | 6.7 µM·h | 4620 mL
O=C([O-])c1cc(-c2cccc(COc3ccc4c(c3)CN(C3CCCC3)C4=O)c2)ccc1O.[Na+] | 30 min | 28 mL | – | – | 7.1 µM·h | 1600 nM | – | 0.0335 | 7.1 nM | 210 nM | – | 3900 nM | 109.2% | 2.57 µM·h | 4.3 mL
